Laboratory results from ChEMBL document CHEMBL4041542, “Synthesis and biological characterisation of ester and amide derivatives of fusidic acid as antiplasmodial agents” (Bioorg Med Chem Lett, 2017).

Legend:
[1] = system: Plasmodium falciparum; test: Antiplasmodial activity against chloroquine-sensitive Plasmodium falciparum NF54 by LDH assay; assay type: functional
Method in brief: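 In vitro test on the chloroquine-sensitive NF54 strain of P. falciparum, read out by the lactate dehydrogenase assay. Reported as IC50. Chloroquine and artesunate were included as reference drugs in all experiments.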

[2] = system: Plasmodium falciparum; test: Antiplasmodial activity against chloroquine-resistant Plasmodium falciparum K1 by [3H]hypoxanthine incorporation assay; assay type: functional
Method in brief: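 Multidrug-resistant K1 strain of P. falciparum tested in vitro with a modified [3H]hypoxanthine incorporation assay. IC50 determined. Chloroquine and artesunate served as reference drugs in every experiment.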

[3] = system: CHO; test: Cytotoxicity against CHO cells; assay type: cell-based; conditions: Cricetulus griseus
[4] = Selectivity index, ratio of IC50 for CHO cells to IC50 for chloroquine-sensitive Plasmodium falciparum NF54; assay type: toxicity; conditions: hamster, read-out: Ratio IC50
Method in brief: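 IC50 against Chinese hamster ovary cells (cytotoxicity) was divided by IC50 against P. falciparum NF54. NF54 IC50 came from the lactate dehydrogenase assay, with chloroquine and artesunate as references.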

[5] = system: Plasmodium falciparum; test: Potency index, ratio of fusidic acid IC50 to compound IC50 for chloroquine-sensitive Plasmodium falciparum NF54; assay type: functional
Method in brief: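 Chloroquine-sensitive P. falciparum NF54 was tested with the lactate dehydrogenase assay, using chloroquine and artesunate as reference drugs. The index is fusidic acid's IC50 divided by the compound's IC50, both against NF54.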

[6] = system: Plasmodium falciparum; test: Potency index, ratio of fusidic acid IC50 to compound IC50 for chloroquine-resistant Plasmodium falciparum K1; assay type: functional
[7] = Stability of the compound assessed as Plasmodium falciparum NF54 esterase-mediated fusidic acid release at 0.5 uM up to 48 hrs by LC-MS/MS analysis; assay type: ADME; conditions: plasmodium falciparum nf54, isolated protein

SMILES | IC50 [1] | IC50 [2] | IC50 [3] | selectivity ratio [4] | Ratio IC50 [5] | Ratio IC50 [6] | Stability [7]
CC(=O)O[C@H]1C[C@@]2(C)[C@@H](C[C@@H](O)[C@H]3[C@@]4(C)CC[C@@H](O)[C@@H](C)[C@@H]4CC[C@@]32C)/C1=C(\CCC=C(C)C)C(=O)Oc1ccc2ccccc2c1 | 3.2 µM | 1.7 µM | > 155 µM | > 48 | 4 - 49 | 5 - 17 | –
CC(=O)O[C@H]1C[C@@]2(C)[C@@H](C[C@@H](O)[C@H]3[C@@]4(C)CC[C@@H](O)[C@@H](C)[C@@H]4CC[C@@]32C)/C1=C(\CCC=C(C)C)C(=O)Oc1ccc(Cl)c(Cl)c1 | 3.6 µM | 2.2 µM | 95 µM | 26 | 4 - 49 | 5 - 17 | –
CCCCCCCCCCCCCCNC(=O)/C(CCC=C(C)C)=C1\[C@@H](OC(C)=O)C[C@@]2(C)[C@H]1C[C@@H](O)[C@H]1[C@@]3(C)CC[C@@H](O)[C@@H](C)[C@@H]3CC[C@@]12C | 13.4 µM | 4 µM | > 140 µM | > 10 | 4 - 49 | 5 - 17 | –
CCCCCCCCCCCCOC(=O)/C(CCC=C(C)C)=C1\[C@@H](OC(C)=O)C[C@@]2(C)[C@H]1C[C@@H](O)[C@H]1[C@@]3(C)CC[C@@H](O)[C@@H](C)[C@@H]3CC[C@@]12C | > 100 µM | > 14.6 µM | > 146 µM | – | – | – | –
CC(=O)O[C@H]1C[C@@]2(C)[C@@H](C[C@@H](O)[C@H]3[C@@]4(C)CC[C@@H](O)[C@@H](C)[C@@H]4CC[C@@]32C)/C1=C(\CCC=C(C)C)C(=O)Oc1ccc(Br)cc1 | 2.1 µM | 1.6 µM | 95.3 µM | 45 | 20 - 28 | 12 - 14 | –
CC(=O)O[C@H]1C[C@@]2(C)[C@@H](C[C@@H](O)[C@H]3[C@@]4(C)CC[C@@H](O)[C@@H](C)[C@@H]4CC[C@@]32C)/C1=C(\CCC=C(C)C)C(=O)Oc1ccc(F)cc1 | 2.9 µM | 1.4 µM | 79.4 µM | 27 | 20 - 28 | 12 - 14 | –
CCOC(=O)/C(CCC=C(C)C)=C1\[C@@H](OC(C)=O)C[C@@]2(C)[C@H]1C[C@@H](O)[C@H]1[C@@]3(C)CC[C@@H](O)[C@@H](C)[C@@H]3CC[C@@]12C | 3.4 µM | 2.2 µM | 65.5 µM | 19 | 4 - 49 | 5 - 17 | Stable
CC(=O)O[C@H]1C[C@@]2(C)[C@@H](C[C@@H](O)[C@H]3[C@@]4(C)CC[C@@H](O)[C@@H](C)[C@@H]4CC[C@@]32C)/C1=C(\CCC=C(C)C)C(=O)Oc1cc(C)ccc1C | 3 µM | 1.4 µM | 103 µM | 34 | 4 - 49 | 5 - 17 | –
CC(=O)O[C@H]1C[C@@]2(C)[C@@H](C[C@@H](O)[C@H]3[C@@]4(C)CC[C@@H](O)[C@@H](C)[C@@H]4CC[C@@]32C)/C1=C(\CCC=C(C)C)C(=O)Oc1cccc(Cl)c1 | 1.4 µM | 1.2 µM | 87.7 µM | 63 | 4 - 49 | 5 - 17 | –
CC(=O)O[C@H]1C[C@@]2(C)[C@@H](C[C@@H](O)[C@H]3[C@@]4(C)CC[C@@H](O)[C@@H](C)[C@@H]4CC[C@@]32C)/C1=C(\CCC=C(C)C)C(=O)Oc1ccc(Cl)cc1 | 2.3 µM | 1.4 µM | 71.6 µM | 31 | 20 - 28 | 12 - 14 | –
COc1cccc(OC(=O)/C(CCC=C(C)C)=C2\[C@@H](OC(C)=O)C[C@@]3(C)[C@H]2C[C@@H](O)[C@H]2[C@@]4(C)CC[C@@H](O)[C@@H](C)[C@@H]4CC[C@@]23C)c1 | 1.8 µM | 1.3 µM | 86.4 µM | 48 | 4 - 49 | 5 - 17 | –
CC(=O)O[C@H]1C[C@@]2(C)[C@@H](C[C@@H](O)[C@H]3[C@@]4(C)CC[C@@H](O)[C@@H](C)[C@@H]4CC[C@@]32C)/C1=C(\CCC=C(C)C)C(=O)Oc1ccc(Cl)cc1Cl | 3.5 µM | 1.7 µM | 99.7 µM | 28 | 4 - 49 | 5 - 17 | –
CC(=O)O[C@H]1C[C@@]2(C)[C@@H](C[C@@H](O)[C@H]3[C@@]4(C)CC[C@@H](O)[C@@H](C)[C@@H]4CC[C@@]32C)/C1=C(\CCC=C(C)C)C(=O)Oc1ccc(C)cc1C | 2.4 µM | 1.4 µM | 98.9 µM | 41 | 4 - 49 | 5 - 17 | –
CCCCCCCCCCCCCCOC(=O)/C(CCC=C(C)C)=C1\[C@@H](OC(C)=O)C[C@@]2(C)[C@H]1C[C@@H](O)[C@H]1[C@@]3(C)CC[C@@H](O)[C@@H](C)[C@@H]3CC[C@@]12C | > 100 µM | > 14 µM | > 140 µM | – | – | – | –
CCCCCCCCCCCCCCCCNC(=O)/C(CCC=C(C)C)=C1\[C@@H](OC(C)=O)C[C@@]2(C)[C@H]1C[C@@H](O)[C@H]1[C@@]3(C)CC[C@@H](O)[C@@H](C)[C@@H]3CC[C@@]12C | > 100 µM | > 13.5 µM | > 135 µM | – | – | – | –
CCCCCCCCOC(=O)/C(CCC=C(C)C)=C1\[C@@H](OC(C)=O)C[C@@]2(C)[C@H]1C[C@@H](O)[C@H]1[C@@]3(C)CC[C@@H](O)[C@@H](C)[C@@H]3CC[C@@]12C | 4.6 µM | 1.6 µM | 92.4 µM | 20 | 4 - 49 | 5 - 17 | –
CC(=O)O[C@H]1C[C@@]2(C)[C@@H](C[C@@H](O)[C@H]3[C@@]4(C)CC[C@@H](O)[C@@H](C)[C@@H]4CC[C@@]32C)/C1=C(\CCC=C(C)C)C(=O)Oc1cccc(F)c1 | 2.6 µM | 2 µM | 89.4 µM | 34 | 4 - 49 | 5 - 17 | –
CC(=O)O[C@H]1C[C@@]2(C)[C@@H](C[C@@H](O)[C@H]3[C@@]4(C)CC[C@@H](O)[C@@H](C)[C@@H]4CC[C@@]32C)/C1=C(\CCC=C(C)C)C(=O)Oc1cc(F)cc(F)c1 | 4.7 µM | – | 96.7 µM | 21 | 4 - 49 | 5 - 17 | –
CC(=O)O[C@H]1C[C@@]2(C)[C@@H](C[C@@H](O)[C@H]3[C@@]4(C)CC[C@@H](O)[C@@H](C)[C@@H]4CC[C@@]32C)/C1=C(\CCC=C(C)C)C(=O)Oc1ccccc1 | 2.4 µM | 1.4 µM | 99.4 µM | 41 | 20 - 28 | 12 - 14 | Stable
CCCCCCCCCCCCNC(=O)/C(CCC=C(C)C)=C1\[C@@H](OC(C)=O)C[C@@]2(C)[C@H]1C[C@@H](O)[C@H]1[C@@]3(C)CC[C@@H](O)[C@@H](C)[C@@H]3CC[C@@]12C | 1.2 µM | 1.5 µM | > 146 µM | > 122 | 4 - 49 | 5 - 17 | –
CC(=O)O[C@H]1C[C@@]2(C)[C@@H](C[C@@H](O)[C@H]3[C@@]4(C)CC[C@@H](O)[C@@H](C)[C@@H]4CC[C@@]32C)/C1=C(\CCC=C(C)C)C(=O)Oc1cccc(Br)c1 | 2.6 µM | 1.6 µM | 98.3 µM | 38 | 4 - 49 | 5 - 17 | –
CC(=O)O[C@H]1C[C@@]2(C)[C@@H](C[C@@H](O)[C@H]3[C@@]4(C)CC[C@@H](O)[C@@H](C)[C@@H]4CC[C@@]32C)/C1=C(\CCC=C(C)C)C(=O)Oc1cc(Cl)cc(Cl)c1 | 2 µM | 1.1 µM | 81.9 µM | 41 | 4 - 49 | 5 - 17 | –
CCCCOC(=O)/C(CCC=C(C)C)=C1\[C@@H](OC(C)=O)C[C@@]2(C)[C@H]1C[C@@H](O)[C@H]1[C@@]3(C)CC[C@@H](O)[C@@H](C)[C@@H]3CC[C@@]12C | 2.9 µM | 1.5 µM | 37.4 µM | 13 | 4 - 49 | 5 - 17 | –
CCCCCCCCCCCCCCCCOC(=O)/C(CCC=C(C)C)=C1\[C@@H](OC(C)=O)C[C@@]2(C)[C@H]1C[C@@H](O)[C@H]1[C@@]3(C)CC[C@@H](O)[C@@H](C)[C@@H]3CC[C@@]12C | > 100 µM | > 13.5 µM | > 135 µM | – | – | – | –
C[C@H]1[C@H](OC(=O)CCC(=O)O)O[C@@H]2O[C@@]3(C)CC[C@H]4[C@H](C)CC[C@@H]1[C@@]24OO3 [ARTESUNATE] | 0.0093 µM | 0.0026 µM | – | – | – | – | –
CC[C@H]1CN2CCc3cc(OC)c(OC)cc3[C@@H]2C[C@@H]1C[C@H]1NCCc2cc(OC)c(OC)cc21 [EMETINE] | – | – | 0.178 µM | – | – | – | –
